Active and inactive are the calls of the source.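 Rule for the calls, unless noted: active = viability at or below 10% of carrier control in both of two separate runs; inconclusive = viability at or below 10% in only one of the two runs; inactive = the rest.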
What was measured:
[1] = reducers of endogenous Her2 protein level, primary screen, SKBR3 breast tumor cells, AlphaScreen, ATP viability (AID 461;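 active = Her2 level under about 52% in both replicate screens, with viability over 70% of control, limit read from the data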;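 for Her2 level: lower value means less Her2 protein in the cells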;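 for viability: percent of carrier control wells set as 100% viability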); conditions: 18-24 h, measured here: SKBR3 viability, ATP luminescence, at 10 µM
[2] = molecular target: Receptor tyrosine-protein kinase erbB-2 (Homo sapiens) (UniProt P04626); assay: as above; conditions: 18-24 h, at 10 µM, stronger effect = lower value
[3] = SK-BR-3 cell growth inhibitors, pilot screen, 24 h, human (AID 572); conditions: SK-BR-3 viability, CellTiter-Glo luminescence, at 10 µM, stronger effect = lower value;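 note: compound exposure lasted between 18 and 24 h rather than exactly 24 h; 100% = carrier-treated control wells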
[4] = HUVEC growth inhibition – cell-based, human, primary screen (AID 575;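 active = viability at or below 30% in both replicate assays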;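 note: 100% = median of untreated cell wells with 0.1% DMSO on each plate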); conditions: HUVEC proliferation, CellTiter-Glo luminescence, 72 h; at 10 µM; stronger effect = lower value
Summary of the method: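 System – primary HUVEC, no more than 12 passages · Medium – Low-serum (2% FBS) EBM, supplemented · Times – 72 h exposure, 37 °C, 5% CO2, 30 min RT equilibration · Measured by – luminescent ATP assay · Read-out – % viability relative to median vehicle-well signal on each plate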

[5] = growth inhibitors of H69AR lung tumor, primary screen, human, duplicate replicates (AID 580;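 active = viability at or under a set limit in both replicates, limit being median viability minus 3 SD, cut at about 48% in these data, passing the limit was not always enough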;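 note: 100% = mean luminescence of untreated wells and 0% = no signal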); conditions: H69AR lung tumor cells viability, ATP luminescence, 72 h; at 10 µM; stronger effect = lower value
[6] = reversal of MRP1-mediated doxorubicin resistance, pilot screen, H69AR cells, doxorubicin co-treatment (AID 601;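 active = viability loss from added drug above about 55%, and viability with drug at most 40%, in both replicates, limit read from the data, passing the limit was not always enough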); conditions: CellTiter-Glo, 72 h, at 10 µM; for differential viability (reversal): stronger effect = higher value
[7] = 384-well plate pilot, post-Golgi transport modulator project, inhibition of yeast transport mutant growth (AID 636; in the data active = inhibition above about 31%); conditions: absorbance 615 nm, about 18 h, stronger effect = higher value
[8] = growth suppression of yeast trafficking mutant, preliminary HTS, modulators of trafficking downstream of Golgi apparatus project, 1536-format plate, OD 615 nm (AID 637; in the data active = inhibition above about 30%); conditions: yeast transport mutant growth, absorbance 615 nm, 18 h; stronger effect = higher value
[9] = H69AR cells + 2 uM doxorubicin, measured here: viability with 2 uM doxorubicin, stronger effect = lower value
[10] = H69AR cells, compound alone cytotoxicity

Chain of Receptor tyrosine-protein kinase erbB-2 (Homo sapiens) (P04626 whole entry, looked up): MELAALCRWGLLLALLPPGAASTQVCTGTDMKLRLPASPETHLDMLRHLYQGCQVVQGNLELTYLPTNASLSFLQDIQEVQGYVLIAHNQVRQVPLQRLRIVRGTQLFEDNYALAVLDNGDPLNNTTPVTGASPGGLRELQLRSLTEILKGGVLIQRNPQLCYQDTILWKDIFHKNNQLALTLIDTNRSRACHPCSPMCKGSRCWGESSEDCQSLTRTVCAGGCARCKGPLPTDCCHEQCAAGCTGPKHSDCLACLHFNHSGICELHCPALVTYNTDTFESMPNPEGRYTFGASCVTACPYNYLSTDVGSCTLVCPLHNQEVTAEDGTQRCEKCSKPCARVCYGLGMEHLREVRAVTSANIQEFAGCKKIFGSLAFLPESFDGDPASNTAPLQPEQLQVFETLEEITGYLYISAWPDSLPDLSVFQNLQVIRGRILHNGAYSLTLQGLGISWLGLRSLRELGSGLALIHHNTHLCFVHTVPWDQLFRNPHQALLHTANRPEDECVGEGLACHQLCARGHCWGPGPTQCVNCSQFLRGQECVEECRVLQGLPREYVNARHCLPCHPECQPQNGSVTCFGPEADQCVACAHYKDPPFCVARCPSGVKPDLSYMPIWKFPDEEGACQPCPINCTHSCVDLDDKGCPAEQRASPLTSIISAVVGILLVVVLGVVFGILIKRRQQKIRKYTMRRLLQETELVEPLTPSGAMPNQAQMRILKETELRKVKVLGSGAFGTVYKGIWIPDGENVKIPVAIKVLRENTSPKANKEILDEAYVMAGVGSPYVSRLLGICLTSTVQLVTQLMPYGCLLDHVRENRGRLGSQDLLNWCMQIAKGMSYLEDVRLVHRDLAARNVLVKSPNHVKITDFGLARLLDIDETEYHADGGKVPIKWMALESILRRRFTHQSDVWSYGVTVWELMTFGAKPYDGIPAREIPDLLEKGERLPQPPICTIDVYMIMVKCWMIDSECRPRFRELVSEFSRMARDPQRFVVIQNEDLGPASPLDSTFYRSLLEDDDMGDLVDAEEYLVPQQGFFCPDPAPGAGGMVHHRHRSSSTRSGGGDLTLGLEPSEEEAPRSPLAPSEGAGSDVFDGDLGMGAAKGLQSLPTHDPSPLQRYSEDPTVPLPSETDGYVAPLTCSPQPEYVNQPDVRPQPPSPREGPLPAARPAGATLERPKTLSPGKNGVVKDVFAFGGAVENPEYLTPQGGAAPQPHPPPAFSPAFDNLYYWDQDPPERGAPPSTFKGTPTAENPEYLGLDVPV

Row | Compound | viability [1] [%] | Her2 level [2] | viability [3] | viability [4] | viability [5] | differential viability (reversal) ([6]; H69AR cells + 2 uM doxorubicin) | viability [6, 9] [%] | viability [6, 10] [%] | inhibition [7] | inhibition [8]
1 | COc1ccc(C)cc1S(=O)(=O)N1CCN(Cc2ccccc2)CC1 | 98 | 94.5% (inactive) | 98% (inactive) | 96.1% (inactive) | 91.2% (inactive) | -1.38% (inactive) | 92.6 | 91.2 | -2.24% (inactive) | 1.13% (inactive)
2 | COc1cc(OC)c(NC(=O)c2ccco2)cc1Cl | 121 | 81.5% (inactive) | 121% (inactive) | 92.1% (inactive) | 84.7% (inactive) | -12.1% (inactive) | 96.9 | 84.7 | -3.95% (inactive) | 0% (inactive)
3 | CC(C)(C)OC(=O)NC(CCNC=C1C(=O)OC(C)(C)OC1=O)C(=O)O (stereo not given) | 105 | 92.5% (inactive) | 105% (inactive) | 104% (inactive) | 101% (inactive) | 11.6% (inactive) | 89.2 | 101 | -7.03% (inactive) | -3.5% (inactive)
4 | CC1CCCC(C)N1C(=O)COC(=O)c1ccc[nH]c1=O (stereo not given) | 102 | 86% (inactive) | 102% (inactive) | 95.9% (inactive) | 97.7% (inactive) | -5.21% (inactive) | 103 | 97.7 | -4.49% (inactive) | 1.67% (inactive)
5 | CCOC(=O)c1ccc(N2C(=O)CC(NC3CCN(C(=O)c4ccc(F)cc4)CC3)C2=O)cc1 (stereo not given) | 102 | 126% (inactive) | 102% (inactive) | 103% (inactive) | 110% (inactive) | 14% (inactive) | 96 | 110 | 1.45% (inactive) | -5% (inactive)
6 | COc1ccc(OC)c(S(=O)(=O)NCCC2=CCCCC2)c1 | 77 | 87.5% (inactive) | 77% (inactive) | 106% (inactive) | 96.6% (inactive) | -5.82% (inactive) | 102 | 96.6 | -6.89% (inactive) | -3.77% (inactive)
7 | CCOC(=O)c1ccc(NC(=O)CSc2ncccn2)cc1 | 104 | 112% (inactive) | 104% (inactive) | 85.9% (inactive) | 96.9% (inactive) | 2.45% (inactive) | 94.5 | 96.9 | -0.53% (inactive) | 4.26% (inactive)
8 | CC(=O)c1c(C)[nH]c(C(=O)Nc2ccc3c(c2)OCCO3)c1C | 102 | 92% (inactive) | 102% (inactive) | 86.1% (inactive) | 92.9% (inactive) | 18.1% (inactive) | 74.8 | 92.9 | -0.26% (inactive) | 2.42% (inactive)
9 | Cc1cccc(-n2c(O)c(C=Nc3ccccc3N)c(=O)[nH]c2=O)c1 | 108 | 94.5% (inactive) | 108% (inactive) | 88.2% (inactive) | 10.1% (active) | -28.2% (inactive) | 38.3 | 10.1 | -5.19% (inactive) | -0.16% (inactive)
10 | Nc1c(C(=O)NCCc2ccccc2)nnn1Cc1ccccc1 | 108 | 97.5% (inactive) | 108% (inactive) | 89% (inactive) | 95.8% (inactive) | 11.2% (inactive) | 84.7 | 95.8 | -8.55% (inactive) | -1.45% (inactive)
11 | CC(=O)c1ccc(NS(=O)(=O)c2ccccc2)cc1 | 95 | 137% (inactive) | 95% (inactive) | 91.5% (inactive) | 98.6% (inactive) | 7.02% (inactive) | 91.6 | 98.6 | 4.42% (inactive) | 5.33% (inactive)
12 | CN(Cc1ccccc1)C(=O)CNC(=O)Cn1cnc2ccccc2c1=O | 100 | 83% (inactive) | 100% (inactive) | 91.9% (inactive) | 100% (inactive) | 9.23% (inactive) | 90.8 | 100 | -3.11% (inactive) | -5.71% (inactive)
13 | Cc1cc(C)c(S(=O)(=O)Nc2cccnc2)c(C)c1 | 100 | 91% (inactive) | 100% (inactive) | 105% (inactive) | 97.8% (inactive) | 8.71% (inactive) | 89.1 | 97.8 | -4.93% (inactive) | -0.16% (inactive)
14 | CCOC(=O)CSc1nc(N)c2c3c(sc2n1)CCCC3 | 104 | 96.5% (inactive) | 104% (inactive) | 78.7% (inactive) | 89.3% (inactive) | 0.02% (inactive) | 89.3 | 89.3 | 0.8% (inactive) | 2.58% (inactive)
15 | CS(=O)(=O)N(CC(=O)O)c1cccc(Cl)c1 | 95 | 120% (inactive) | 95% (inactive) | 115% (inactive) | 95.7% (inactive) | -0.88% (inactive) | 96.6 | 95.7 | 2.11% (inactive) | 2.95% (inactive)
16 | O=C1c2ccccc2C(=O)N1Cc1nc2ccccc2c(=O)n1CCN1CCOCC1 | 97.5 | 81.5% (inactive) | 97.5% (inactive) | 111% (inactive) | 88.8% (inactive) | -3.33% (inactive) | 92.2 | 88.8 | -1.18% (inactive) | -4% (inactive)

From PubChem BioAssay
